# Published values pooled from the literature.
# Lines come from different studies, so protocols differ.
# PIK3CA: Phosphatidylinositol 4,5-bisphosphate 3-kinase catalytic subunit alpha isoform (PIK3CA, Homo sapiens, UniProt P42336)
# PIK3CA E545K: Phosphatidylinositol 4,5-bisphosphate 3-kinase catalytic subunit alpha isoform (PIK3CA, Homo sapiens, UniProt P42336, E545K)
# PIK3CA M1043I: Phosphatidylinositol 4,5-bisphosphate 3-kinase catalytic subunit alpha isoform (PIK3CA, Homo sapiens, UniProt P42336, M1043I)
# PIK3CA H1047Y: Phosphatidylinositol 4,5-bisphosphate 3-kinase catalytic subunit alpha isoform (PIK3CA, Homo sapiens, UniProt P42336, H1047Y)
# PIK3CA I800L: Phosphatidylinositol 4,5-bisphosphate 3-kinase catalytic subunit alpha isoform (PIK3CA, Homo sapiens, UniProt P42336, I800L)
# PIK3CA E542K: Phosphatidylinositol 4,5-bisphosphate 3-kinase catalytic subunit alpha isoform (PIK3CA, Homo sapiens, UniProt P42336, E542K)
SMILES,target,test,conditions,measurement,result
CS(=O)(=O)Nc1cc(-c2ccc3ncnc(Nc4ccc(F)c(Cl)c4)c3c2)cnc1Cl,PIK3CA,"enzyme activity, inhibitor, FRET",10 µM,inhibition,90 to 100%
Cc1ccc(C(=O)Nc2ccc(CN3CCN(C)CC3)c(C(F)(F)F)c2)cc1C#Cc1cnc2cccnn12,PIK3CA E545K,"enzyme activity, inhibitor",23.5 nM,remaining activity,88%
F[C@@H]1CCN(c2nccc(-c3cnn4ncccc34)n2)C1,PIK3CA M1043I,binding,1 µM,remaining binding,100%
Cc1c[nH]c2nccc(Oc3c(F)cc(Nc4cc(Cl)nc(N)n4)cc3F)c12,PIK3CA H1047Y,"cell-free assay, competition with immobilised ligand",0.1 µM,remaining binding,83%
Cc1ccc(C(=O)NCc2ccsc2)cc1C#Cc1cn(C(C)C)c2ncnc(N)c12,"Phosphatidylinositol 4,5-bisphosphate 3-kinase catalytic subunit alpha isoform, with p85 (PIK3CA, Homo sapiens, UniProt P42336, E542K)","enzyme activity, inhibitor",1 µM,activity vs control,100%
O=C(CSc1nc2nccnc2c(=O)n1CCc1ccccc1)Nc1ccccc1,PIK3CA,"enzyme activity, inhibitor",10 µM,inhibition,< 20%
Cc1nccc(COC(=O)N2C[C@@H]3[C@@H](CNC(=O)c4ccc5[nH]nnc5c4)[C@@H]3C2)n1,PIK3CA H1047Y,"cell-free assay, competition with immobilised ligand",1 µM,remaining binding,82%
C[C@H]1CCN(c2nccc(-c3cnn4ncccc34)n2)C1,"Phosphatidylinositol 4,5-bisphosphate 3-kinase catalytic subunit alpha isoform (PIK3CA, Homo sapiens, UniProt P42336, E545A)",binding,1 µM,remaining binding,100%
CCS(=O)(=O)c1cc2cc(C[C@@](O)(CC(C)(C)c3ccc(F)cc3C(N)=O)C(F)(F)F)[nH]c2cn1,"Phosphatidylinositol 4,5-bisphosphate 3-kinase catalytic subunit alpha isoform (PIK3CA, Homo sapiens, UniProt P42336, H1047L)","cell-free assay, competition with immobilised ligand",1 µM,remaining binding,97%
CC(C)=CC(=O)CCCC(=O)N1CCN(c2nc(-c3cnc(N)nc3C(F)F)nc(N3CCOCC3)n2)CC1,PIK3CA,"cell-free assay, TR-FRET",,kinact,2.6e-05 s⁻¹
N[C@H]1CCN(c2nccc(-c3cnn4ncccc34)n2)C1,PIK3CA I800L,binding,1 µM,remaining binding,100%
COc1cccc2c(NCc3ccccc3)nc(-n3c(N)nc4ccccc43)nc12,PIK3CA,"target engagement in cells, inhibitor, chemoproteomics",20 mM,inhibition,5.6%
O=S(=O)(Nc1cc(Sc2ncn[nH]2)c(O)c2ccccc12)c1ccc(-c2ccccc2)cc1,PIK3CA,"enzyme activity, inhibitor",1 µM,remaining activity,≥ 75%
COc1cc(-c2cn(C3CCc4ccccc4N(CC(F)(F)F)C3=O)nn2)ccc1-n1ccc(C)n1 (stereo not shown),PIK3CA E542K,"cell-free assay, competition with immobilised ligand",1 µM,remaining binding,82%
C=CC(=O)NCCCCC(=O)N1CCN(c2nc(-c3cnc(N)nc3C(F)F)nc(N3CCOCC3)n2)CC1,PIK3CA,"cell-free assay, TR-FRET",,kinact/KI,16400 M⁻¹ s⁻¹
Nc1ncnc2occ(-c3ccc(NC(=O)Nc4cc(C(F)(F)F)ccc4F)cc3)c12,PIK3CA M1043I,"cell-free assay, inhibitor",20 µM,remaining signal,100%
CN(C)c1nccc(-c2cnn3ncccc23)n1,PIK3CA I800L,binding,1 µM,remaining binding,96%
C/C=C/C(=O)CCCCCC(=O)N1CCN(c2nc(-c3cnc(N)nc3C(F)F)nc(N3CCOCC3)n2)CC1,PIK3CA,"cell-free assay, TR-FRET",,kinact,0.0153 s⁻¹
c1cnn2ncc(-c3ccnc(N4CCC45COC5)n3)c2c1,PIK3CA M1043I,binding,1 µM,remaining binding,67%
O=c1nc(-c2ccccn2)sc2ccccc12,PIK3CA E542K,"cell-free assay, competition with immobilised ligand",1 µM,remaining binding,89%
Cc1cnn2ncc(-c3ccnc(N(C)C)n3)c2c1,PIK3CA I800L,binding,1 µM,remaining binding,100%
CN(C)c1ncnc(-c2ccc3nc(Nc4cc(CN5CCN(C(=O)CC(F)(F)F)CC5)ccn4)[nH]c3c2)c1Cl,PIK3CA E545K,"cell-free assay, competition with immobilised ligand",1 µM,remaining binding,76%
